Like-named read-outs stand apart in the source and are kept apart here.
Legend:
[1] = target: T1, human recombinant fatty acid amide hydrolase (FAAH) (Homo sapiens, UniProt O00519); assay: FAAH activity in intact COS‐hFAAH cells; assay type: cell-based
T1 sequence (O00519 1-579): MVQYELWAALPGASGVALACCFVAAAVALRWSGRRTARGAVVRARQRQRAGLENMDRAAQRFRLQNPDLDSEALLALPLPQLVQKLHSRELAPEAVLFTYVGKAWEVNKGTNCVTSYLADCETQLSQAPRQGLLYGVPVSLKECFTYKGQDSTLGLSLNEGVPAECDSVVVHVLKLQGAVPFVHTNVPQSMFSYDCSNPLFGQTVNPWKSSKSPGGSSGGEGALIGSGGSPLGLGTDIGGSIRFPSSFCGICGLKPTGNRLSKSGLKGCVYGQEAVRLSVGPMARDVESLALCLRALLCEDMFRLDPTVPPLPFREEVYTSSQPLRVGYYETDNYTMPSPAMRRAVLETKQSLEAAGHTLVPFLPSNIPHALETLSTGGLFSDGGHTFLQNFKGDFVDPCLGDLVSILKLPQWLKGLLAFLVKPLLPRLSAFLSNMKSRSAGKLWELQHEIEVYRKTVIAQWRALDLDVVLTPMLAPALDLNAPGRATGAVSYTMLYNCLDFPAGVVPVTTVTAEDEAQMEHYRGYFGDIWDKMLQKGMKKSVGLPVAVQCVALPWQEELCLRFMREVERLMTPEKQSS

[2] = tested on: brain 2‐arachidonoylglycerol (2‐AG); assay: 2‐arachidonoylglycerol; assay type: in vivo; conditions: mouse, 10 mg·kg^−1 p.o.
How it was run: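 Frozen brains were thawed at 4°C and weighed. Each sample was extracted with chloroform:MeOH (2:1) plus 0.1 M phosphate buffer, pH 5.6. Deuterated internal standards were spiked in: AEA‑d8, PEA‑d4 and OEA‑d2 for the fatty acid amides, and 2‑AG‑d8 for 2‑AG.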

CYP1A2 = CYP1A2 (Homo sapiens, UniProt P05177); assay: CYP inhibition, pooled human liver microsomes; assay type: in vitro ADME; conditions: 0.33–99.2 μM, co‐ and pre‐incubation
Chain of CYP1A2 (P05177 whole entry): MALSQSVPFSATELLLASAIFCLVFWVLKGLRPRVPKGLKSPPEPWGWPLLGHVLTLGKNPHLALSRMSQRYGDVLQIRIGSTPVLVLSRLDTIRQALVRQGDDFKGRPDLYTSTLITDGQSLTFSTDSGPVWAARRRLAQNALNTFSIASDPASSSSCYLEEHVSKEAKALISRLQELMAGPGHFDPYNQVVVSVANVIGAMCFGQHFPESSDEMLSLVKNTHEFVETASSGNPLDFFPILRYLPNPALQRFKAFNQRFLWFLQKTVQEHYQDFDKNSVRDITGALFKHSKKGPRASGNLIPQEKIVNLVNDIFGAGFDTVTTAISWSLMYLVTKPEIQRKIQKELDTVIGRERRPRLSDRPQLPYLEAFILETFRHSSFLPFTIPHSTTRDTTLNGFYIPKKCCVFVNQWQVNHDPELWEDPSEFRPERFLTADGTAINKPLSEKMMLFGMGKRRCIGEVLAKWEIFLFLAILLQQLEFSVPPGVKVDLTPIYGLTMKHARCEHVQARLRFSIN
How it was run: (§1)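 The rate of metabolite formation was measured; testosterone was one CYP3A4 substrate. Controls: solvent vehicle, enzyme-selective inhibitors, mechanism-based inhibitors. Analysis by HPLC with online radio-detection or LC/MS/MS.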

CYP2B6 = CYP2B6 (Homo sapiens, UniProt P20813); assay: CYP inhibition, pooled human liver microsomes; assay type: in vitro ADME; conditions: 0.33–99.2 μM, co‐ and pre‐incubation
Chain of CYP2B6 (P20813 whole entry): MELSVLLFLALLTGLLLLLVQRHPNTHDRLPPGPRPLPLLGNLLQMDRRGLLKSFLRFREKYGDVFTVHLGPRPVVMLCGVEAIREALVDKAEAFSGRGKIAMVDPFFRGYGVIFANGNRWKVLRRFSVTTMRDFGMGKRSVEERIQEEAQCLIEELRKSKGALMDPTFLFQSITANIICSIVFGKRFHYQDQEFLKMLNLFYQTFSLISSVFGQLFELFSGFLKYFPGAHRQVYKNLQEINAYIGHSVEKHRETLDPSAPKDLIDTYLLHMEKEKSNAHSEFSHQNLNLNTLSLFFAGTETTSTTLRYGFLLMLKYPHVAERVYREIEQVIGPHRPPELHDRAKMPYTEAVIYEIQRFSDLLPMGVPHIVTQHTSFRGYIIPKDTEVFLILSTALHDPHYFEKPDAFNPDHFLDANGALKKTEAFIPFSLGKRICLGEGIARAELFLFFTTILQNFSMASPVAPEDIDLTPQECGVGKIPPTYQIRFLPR
How it was run: as §1

CYP2C8 = CYP2C8 (Homo sapiens, UniProt P10632); assay: CYP inhibition, pooled human liver microsomes; assay type: in vitro ADME; conditions: 0.33–99.2 μM, co‐ and pre‐incubation
Chain of CYP2C8 (P10632 whole entry): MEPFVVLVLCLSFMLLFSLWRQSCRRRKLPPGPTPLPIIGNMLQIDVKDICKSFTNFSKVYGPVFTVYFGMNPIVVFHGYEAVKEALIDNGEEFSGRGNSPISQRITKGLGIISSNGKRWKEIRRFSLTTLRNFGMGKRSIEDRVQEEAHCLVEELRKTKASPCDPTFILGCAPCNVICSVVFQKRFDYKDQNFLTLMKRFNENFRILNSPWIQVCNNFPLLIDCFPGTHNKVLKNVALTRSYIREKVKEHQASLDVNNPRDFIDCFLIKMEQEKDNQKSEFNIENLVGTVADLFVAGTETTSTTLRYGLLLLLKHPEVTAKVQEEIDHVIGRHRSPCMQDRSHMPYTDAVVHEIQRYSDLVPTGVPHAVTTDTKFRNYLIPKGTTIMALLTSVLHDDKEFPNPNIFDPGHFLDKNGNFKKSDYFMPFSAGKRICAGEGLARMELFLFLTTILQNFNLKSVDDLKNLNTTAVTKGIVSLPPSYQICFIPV
How it was run: as §1

CYP2C9 = CYP2C9 (Homo sapiens, UniProt P11712); assay: CYP inhibition, pooled human liver microsomes; assay type: in vitro ADME; conditions: 0.33–99.2 μM, co‐ and pre‐incubation
Chain of CYP2C9 (P11712 whole entry): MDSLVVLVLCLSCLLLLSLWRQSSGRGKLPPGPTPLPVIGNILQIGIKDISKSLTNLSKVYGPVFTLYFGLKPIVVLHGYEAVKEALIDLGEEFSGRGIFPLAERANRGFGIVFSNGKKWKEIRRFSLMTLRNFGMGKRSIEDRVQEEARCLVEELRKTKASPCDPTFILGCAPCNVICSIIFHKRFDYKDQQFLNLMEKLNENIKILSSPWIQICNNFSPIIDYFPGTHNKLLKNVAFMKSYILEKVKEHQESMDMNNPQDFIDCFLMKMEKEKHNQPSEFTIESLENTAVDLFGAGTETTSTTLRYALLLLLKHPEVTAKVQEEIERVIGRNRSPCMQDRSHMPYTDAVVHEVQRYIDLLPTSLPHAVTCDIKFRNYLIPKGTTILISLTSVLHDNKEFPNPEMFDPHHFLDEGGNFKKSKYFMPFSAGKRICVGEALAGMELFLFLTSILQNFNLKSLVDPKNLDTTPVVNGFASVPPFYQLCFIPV
How it was run: as §1

CYP2E1 = CYP2E1 (Homo sapiens, UniProt P05181); assay: CYP inhibition, pooled human liver microsomes; assay type: in vitro ADME; conditions: 0.33–99.2 μM, co‐ and pre‐incubation
Chain of CYP2E1 (P05181 whole entry): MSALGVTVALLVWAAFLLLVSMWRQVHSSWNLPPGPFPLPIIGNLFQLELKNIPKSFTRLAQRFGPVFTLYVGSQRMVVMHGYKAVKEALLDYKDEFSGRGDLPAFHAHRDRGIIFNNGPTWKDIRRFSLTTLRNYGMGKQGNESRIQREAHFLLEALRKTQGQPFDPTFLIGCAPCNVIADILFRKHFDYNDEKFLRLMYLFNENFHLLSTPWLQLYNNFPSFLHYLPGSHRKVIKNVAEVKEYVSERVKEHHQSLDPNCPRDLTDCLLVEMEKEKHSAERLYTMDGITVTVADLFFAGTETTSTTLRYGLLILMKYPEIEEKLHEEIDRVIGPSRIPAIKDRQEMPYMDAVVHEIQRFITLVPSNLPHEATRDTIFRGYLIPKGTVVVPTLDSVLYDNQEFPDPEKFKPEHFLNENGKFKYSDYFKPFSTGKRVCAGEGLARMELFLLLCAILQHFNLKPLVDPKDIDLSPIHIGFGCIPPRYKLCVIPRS
How it was run: as §1

OCT1 = OCT1 (Homo sapiens, UniProt O15245); assay: Transporter inhibition, probe substrate accumulation; assay type: in vitro ADME; conditions: CHO-K1 cells stably transfected with OCT1
Chain of OCT1 (O15245 whole entry): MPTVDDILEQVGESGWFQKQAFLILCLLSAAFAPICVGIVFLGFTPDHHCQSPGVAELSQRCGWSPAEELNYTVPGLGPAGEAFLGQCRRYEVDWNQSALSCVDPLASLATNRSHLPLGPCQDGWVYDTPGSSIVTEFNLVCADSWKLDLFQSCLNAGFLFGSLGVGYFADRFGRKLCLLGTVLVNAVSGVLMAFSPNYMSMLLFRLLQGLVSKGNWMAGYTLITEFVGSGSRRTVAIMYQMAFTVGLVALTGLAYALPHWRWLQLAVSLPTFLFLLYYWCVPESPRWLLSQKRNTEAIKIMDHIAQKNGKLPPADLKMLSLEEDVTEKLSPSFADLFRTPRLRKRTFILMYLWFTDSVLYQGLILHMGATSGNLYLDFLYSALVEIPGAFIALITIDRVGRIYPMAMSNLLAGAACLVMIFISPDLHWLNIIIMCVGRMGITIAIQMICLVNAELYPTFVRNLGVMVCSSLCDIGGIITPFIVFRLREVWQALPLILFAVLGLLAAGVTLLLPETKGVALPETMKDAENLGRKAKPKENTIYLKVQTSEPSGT
How it was run: (§2)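 Inhibition of probe substrate accumulation in transfected cells: CHO‑K1 for OAT1 and OCT1; HEK293 for OAT3, OATP1B1 and OATP1B3; MDCKII for OCT2, MATE1 and MATE2‑K. Each transporter's activity was confirmed with a positive control substrate or inhibitor.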

OCT2 = OCT2 (Homo sapiens, UniProt O15244); assay: as above; assay type: in vitro ADME; conditions: MDCKII cells stably transfected with OCT2
Chain of OCT2 (O15244 whole entry): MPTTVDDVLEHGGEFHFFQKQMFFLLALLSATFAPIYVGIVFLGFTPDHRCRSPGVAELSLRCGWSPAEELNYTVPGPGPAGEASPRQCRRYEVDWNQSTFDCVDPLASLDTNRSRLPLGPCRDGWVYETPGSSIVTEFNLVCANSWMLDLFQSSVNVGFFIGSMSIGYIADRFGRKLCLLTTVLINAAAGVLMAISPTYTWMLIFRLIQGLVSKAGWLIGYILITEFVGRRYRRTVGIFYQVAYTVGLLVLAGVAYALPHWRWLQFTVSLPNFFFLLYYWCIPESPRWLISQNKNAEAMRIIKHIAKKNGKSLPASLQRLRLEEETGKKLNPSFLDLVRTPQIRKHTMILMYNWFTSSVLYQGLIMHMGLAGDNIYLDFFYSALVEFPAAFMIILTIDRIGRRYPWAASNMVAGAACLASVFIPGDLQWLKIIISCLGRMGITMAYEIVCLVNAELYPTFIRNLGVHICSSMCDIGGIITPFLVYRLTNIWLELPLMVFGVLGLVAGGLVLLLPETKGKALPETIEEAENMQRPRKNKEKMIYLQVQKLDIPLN
How it was run: as §2

human OATP1B3 = human OATP1B3 (Homo sapiens, UniProt Q9NPD5); assay: as above; assay type: in vitro ADME; conditions: 0.033–33.3 μM
Chain of human OATP1B3 (Q9NPD5 whole entry): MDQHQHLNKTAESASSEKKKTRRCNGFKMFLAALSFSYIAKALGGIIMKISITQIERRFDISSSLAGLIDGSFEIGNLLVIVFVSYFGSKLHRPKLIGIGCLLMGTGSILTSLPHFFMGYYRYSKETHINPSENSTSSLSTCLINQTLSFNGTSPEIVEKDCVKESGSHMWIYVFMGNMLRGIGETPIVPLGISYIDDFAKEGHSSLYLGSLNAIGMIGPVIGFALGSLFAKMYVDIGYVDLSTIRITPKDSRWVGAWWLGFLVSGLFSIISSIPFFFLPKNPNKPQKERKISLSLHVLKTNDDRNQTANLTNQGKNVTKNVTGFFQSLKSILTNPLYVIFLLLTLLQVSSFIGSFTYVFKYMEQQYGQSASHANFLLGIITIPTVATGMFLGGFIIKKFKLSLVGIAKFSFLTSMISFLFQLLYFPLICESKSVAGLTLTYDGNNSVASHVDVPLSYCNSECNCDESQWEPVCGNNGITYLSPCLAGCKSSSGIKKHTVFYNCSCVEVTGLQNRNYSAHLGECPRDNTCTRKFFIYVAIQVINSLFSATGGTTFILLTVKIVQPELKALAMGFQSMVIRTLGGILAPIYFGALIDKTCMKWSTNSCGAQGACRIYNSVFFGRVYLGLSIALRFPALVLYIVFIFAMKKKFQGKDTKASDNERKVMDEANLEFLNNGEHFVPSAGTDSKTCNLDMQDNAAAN
How it was run: as §2

rat brain = assay: Brain histopathology and behaviour in rats dosed 1 to 28 days; assay type: in vivo; conditions: rat, 10, 30 or 100 mg·kg^−1·day^−1 p.o.
SHRSP = assay: Stroke‐prone spontaneously hypertensive rats; assay type: in vivo, rat; conditions: 30 mg·kg^−1 p.o. daily
How it was run: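 SHRSP rats on stroke-prone diet with high-salt intake, n = 30 per group, received daily oral 0.2% HPMC vehicle or test compound at 30 mg·kg−1 in 0.2% HPMC (4 ml·kg−1). Normal-diet, tap-water controls (n = 10) received vehicle. Dosing continued until about half of either treated group had died; surviving rats' brains were examined histologically.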

[3] = GLP rat toxicology studies; assay type: in vivo; conditions: 100 mg·kg^−1, assuming brain:plasma ratio of 1:5
[4] = human, 2017, cited from earlier work

**Q.** For CN(C(=O)n1cnc(-c2ccc[n+]([O-])c2)c1)C1CCCCC1 [BIA 10‐2474, 3‐(1‐(cyclohexyl (methyl)carbamoyl)‐1H‐imidazol‐4‐yl)pyridine 1‐oxide], which “fold less potent than PF‐04457845 in inhibiting human FAAH in situ” value [1] is on record?
**A.** 10 fold

**Q.** What about the IC50 ([1]; IC50 [95% CI], incubation 1 hr) of the same molecule?
**A.** 74.4 nM

**Q.** And the IC50 ([1]; IC50 [95% CI], incubation 3 hr)?
**A.** 42.5 nM

**Q.** What about the IC50 ([1]; IC50 [95% CI], incubation 24 hr) of the same molecule?
**A.** 18 nM

**Q.** And the IC50 ([1]; IC50 values over all incubation times, intact cells expressing human FAAH)?
**A.** 18 to 74 nM

**Q.** And the “brain 2‐AG level” value ([2]; 1 hr, vehicle 45.1 ± 7.9)?
**A.** 30.4 ± 11.7 µg/g

**Q.** What about the “brain 2‐AG level” value ([2]; 4 hr, vehicle 40.9 ± 3.4) of the same molecule?
**A.** 44.5 ± 4.9 µg/g

**Q.** And the “brain 2‐AG level” value ([2]; 8 hr, vehicle 39.0 ± 13.2)?
**A.** 34.9 ± 7.7 µg/g

**Q.** What about the “brain 2‐AG level” value ([2]; 24 hr, vehicle 38.0 ± 5.7) of the same molecule?
**A.** 31.4 ± 9.4 µg/g

**Q.** What about the “inhibitory effect on CY1A2” value (CYP1A2) of the same molecule?
**A.** did not exhibit any inhibitory effects

**Q.** What about the “inhibitory effect on CYP2B6” value (CYP2B6) of the same molecule?
**A.** did not exhibit any inhibitory effects

**Q.** What about the “inhibitory effect on CYP2C8” value (CYP2C8) of the same molecule?
**A.** did not exhibit any inhibitory effects

**Q.** What about the “inhibitory effect on CYP2C9” value (CYP2C9) of the same molecule?
**A.** did not exhibit any inhibitory effects

**Q.** And the “inhibitory effect on CYP2E1” value (CYP2E1)?
**A.** did not exhibit any inhibitory effects

**Q.** And the inhibition at 10 μg·ml^−1 (OCT1)?
**A.** 26%

**Q.** And the inhibition at 10 μg·ml^−1 (OCT2)?
**A.** 25%

**Q.** What about the “effect on OATP1B3‐mediated probe substrate accumulation” value (human OATP1B3) of the same molecule?
**A.** did not influence

**Q.** What about the brain histopathology (rat brain) of the same molecule?
**A.** no abnormalities

**Q.** And the “overt behavioural abnormalities during treatment” value (rat brain)?
**A.** none of the animals used in this study showed any overt behavioural abnormalities

**Q.** What about the “effect on mortality rate compared with vehicle” value (SHRSP; log‐rank test P = .1882) of the same molecule?
**A.** no effect

**Q.** What about the “surviving rats with haemorrhage in the hippocampus and dorsal cortex” value (SHRSP; vehicle three of the 14) of the same molecule?
**A.** Three of the 17

**Q.** What about the “maximum brain concentrations (suggested)” value [3] of the same molecule?
**A.** around 20 μM

**Q.** What about the “maximum plasma exposure in the clinic” value ([4]; 50 mg ref Rocha et al.) of the same molecule?
**A.** around 2 μM

**Q.** What about the “maximum plasma exposure in the clinic” value ([4]; 100 mg ref Rocha et al.) of the same molecule?
**A.** ~6 µM

**Q.** Which results are given for O=C(Nc1cccnn1)N1CCC(=Cc2cccc(Oc3ccc(C(F)(F)F)cn3)c2)CC1 [PF‐04457845]?
**A.** IC50 ([1]; read-out: IC50 [95% CI], incubation 1 hr): 4.3 nM; IC50 ([1]; read-out: IC50 [95% CI], incubation 3 hr): 3.4 nM

From PMC7161550 (British Journal of Pharmacology, 2020)
